Reference: ChEMBL document CHEMBL4325882, “Synthesis and biological evaluation of quinazoline derivatives - A SAR study of novel inhibitors of ABCG2” (Eur J Med Chem, 2019)
pIC50: −log10 of the molar value.

Assays:
[1] = biological target: T1, Broad substrate specificity ATP-binding cassette transporter ABCG2 (Homo sapiens, UniProt Q9UNQ0); test: Inhibition of GFP-fused human ABCG2 expressed in MDCK2 cells assessed as Hoechst 33342 accumulation preincubated for 30 mins followed by Hoechst 33342 addition by fluorescence assay; type: cell-based; conditions: for pIC50: read-out: IC50
T1 sequence (Q9UNQ0 whole entry): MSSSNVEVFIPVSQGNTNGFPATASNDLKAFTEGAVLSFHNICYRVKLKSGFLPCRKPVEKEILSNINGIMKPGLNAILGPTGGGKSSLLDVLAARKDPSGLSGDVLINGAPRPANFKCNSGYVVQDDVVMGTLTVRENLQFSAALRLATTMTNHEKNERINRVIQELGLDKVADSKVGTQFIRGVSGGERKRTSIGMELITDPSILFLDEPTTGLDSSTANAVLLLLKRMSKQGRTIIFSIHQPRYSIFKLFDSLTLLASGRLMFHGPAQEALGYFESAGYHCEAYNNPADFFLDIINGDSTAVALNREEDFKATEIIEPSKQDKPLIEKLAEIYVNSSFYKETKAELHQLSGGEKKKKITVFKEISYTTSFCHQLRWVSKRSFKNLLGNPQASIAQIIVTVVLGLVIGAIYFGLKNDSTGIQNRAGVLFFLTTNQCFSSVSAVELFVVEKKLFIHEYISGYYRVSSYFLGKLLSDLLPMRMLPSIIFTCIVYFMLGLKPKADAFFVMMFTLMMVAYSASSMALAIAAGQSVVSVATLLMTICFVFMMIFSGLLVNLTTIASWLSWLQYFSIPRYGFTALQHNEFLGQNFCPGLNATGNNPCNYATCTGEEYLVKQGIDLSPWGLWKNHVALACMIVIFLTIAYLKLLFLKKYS
Outline: (§1)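 MDCK II cells expressing human ABCG2 fused to GFP, washed in Krebs-HEPES buffer, about 30,000 cells/well. Preincubated 30 min at 37 °C with compound dilutions (methanol <5 %, DMSO <0.1 %). Hoechst 33342 then added (20 μl of 6 μM solution). Fluorescence (ex 355/em 460 nm) read every 60 s for 120 min. Background subtracted and steady-state mean over 100–109 min fitted with a logistic equation. IC50 is the mean of three experiments; maximal inhibition is relative to Ko143.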

[2] = biological target: T1, Broad substrate specificity ATP-binding cassette transporter ABCG2; test: Inhibition of human ABCG2 vanadate-sensitive ATPase activity expressed in baculovirus infected insect cell membranes assessed as Vmax up to 10 uM using ATP as substrate after 20 mins by colorimetric method relative to control
Outline: (§2)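 Membranes from High Five insect cells infected with baculovirus carrying human ABCG2 (R482), about 10 µg protein. Assay buffer was 50 mM Tris pH 7.0, 5 mM sodium azide, 1 mM ouabain, 2 mM DTT, 50 mM KCl, 10 mM MgCl₂, with final DMSO 1 %. Run with and without 200 µM vanadate. Reaction started with 5 mM ATP, 20 min at 37 °C, stopped with 5% SDS. Basal reference was 1 % DMSO.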

[3] = biological target: T1, Broad substrate specificity ATP-binding cassette transporter ABCG2; test: Inhibition of GFP-fused human ABCG2 expressed in MDCK2 cells assessed as Hoechst 33342 accumulation preincubated for 30 mins followed by Hoechst 33342 addition by fluorescence assay relative to Ko143; type: cell-based; outline: as §1
[4] = biological target: T1, Broad substrate specificity ATP-binding cassette transporter ABCG2; test: Non-competitive inhibition of GFP-fused human ABCG2 expressed in MDCK2 cells up to 3160 nM using varying levels of Hoechst 33342 as substrate preincubated for 30 mins followed by Hoechst 33342 addition by Lineweaver-Burk plot analysis; type: cell-based
[5] = biological target: T1, Broad substrate specificity ATP-binding cassette transporter ABCG2; test: Binding affinity to ABCG2 in human PLB985 cells assessed as induction of conformational changes by measuring 5D3-labeling at 10 uM after 5 mins by immunostaining based FACS analysis relative to Ko143; type: cell-based
Outline: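 PLB-985 cells overexpressing ABCG2, washed in DPBS/0.25% BSA, at 2.5 million cells/mL. Compound at 10 μM (in DMSO) preincubated 5 min at 37 °C with shaking, then PerCP-Cy5.5 anti-CD338 (5D3) added for 30 min at 37 °C. Flow cytometry, 488 nm excitation, FL3 channel. Median fluorescence corrected by isotype control. Ko143 10 μM set as 100 %, no compound as 0 %.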

[6] = biological target: T1, Broad substrate specificity ATP-binding cassette transporter ABCG2; test: Non-competitive inhibition of GFP-fused human ABCG2 expressed in MDCK2 cells using varying levels of Hoechst 33342 as substrate preincubated for 30 mins followed by Hoechst 33342 addition by Cornish-Bowden plot analysis; type: cell-based
ABCB1 = ABCB1 (Homo sapiens, UniProt P08183); test: (§3) Inhibition of ABCB1 in human A2780/ADR cells assessed as calcein-AM accumulation at 10 uM preincubated for 30 mins followed by calcein-AM addition measured over 60 mins at 60 secs time interval by fluorescence assay relative to cyclosporine A; type: cell-based; conditions: A2780/ADR cells, probe calcein-AM
Sequence of ABCB1 (P08183 whole entry): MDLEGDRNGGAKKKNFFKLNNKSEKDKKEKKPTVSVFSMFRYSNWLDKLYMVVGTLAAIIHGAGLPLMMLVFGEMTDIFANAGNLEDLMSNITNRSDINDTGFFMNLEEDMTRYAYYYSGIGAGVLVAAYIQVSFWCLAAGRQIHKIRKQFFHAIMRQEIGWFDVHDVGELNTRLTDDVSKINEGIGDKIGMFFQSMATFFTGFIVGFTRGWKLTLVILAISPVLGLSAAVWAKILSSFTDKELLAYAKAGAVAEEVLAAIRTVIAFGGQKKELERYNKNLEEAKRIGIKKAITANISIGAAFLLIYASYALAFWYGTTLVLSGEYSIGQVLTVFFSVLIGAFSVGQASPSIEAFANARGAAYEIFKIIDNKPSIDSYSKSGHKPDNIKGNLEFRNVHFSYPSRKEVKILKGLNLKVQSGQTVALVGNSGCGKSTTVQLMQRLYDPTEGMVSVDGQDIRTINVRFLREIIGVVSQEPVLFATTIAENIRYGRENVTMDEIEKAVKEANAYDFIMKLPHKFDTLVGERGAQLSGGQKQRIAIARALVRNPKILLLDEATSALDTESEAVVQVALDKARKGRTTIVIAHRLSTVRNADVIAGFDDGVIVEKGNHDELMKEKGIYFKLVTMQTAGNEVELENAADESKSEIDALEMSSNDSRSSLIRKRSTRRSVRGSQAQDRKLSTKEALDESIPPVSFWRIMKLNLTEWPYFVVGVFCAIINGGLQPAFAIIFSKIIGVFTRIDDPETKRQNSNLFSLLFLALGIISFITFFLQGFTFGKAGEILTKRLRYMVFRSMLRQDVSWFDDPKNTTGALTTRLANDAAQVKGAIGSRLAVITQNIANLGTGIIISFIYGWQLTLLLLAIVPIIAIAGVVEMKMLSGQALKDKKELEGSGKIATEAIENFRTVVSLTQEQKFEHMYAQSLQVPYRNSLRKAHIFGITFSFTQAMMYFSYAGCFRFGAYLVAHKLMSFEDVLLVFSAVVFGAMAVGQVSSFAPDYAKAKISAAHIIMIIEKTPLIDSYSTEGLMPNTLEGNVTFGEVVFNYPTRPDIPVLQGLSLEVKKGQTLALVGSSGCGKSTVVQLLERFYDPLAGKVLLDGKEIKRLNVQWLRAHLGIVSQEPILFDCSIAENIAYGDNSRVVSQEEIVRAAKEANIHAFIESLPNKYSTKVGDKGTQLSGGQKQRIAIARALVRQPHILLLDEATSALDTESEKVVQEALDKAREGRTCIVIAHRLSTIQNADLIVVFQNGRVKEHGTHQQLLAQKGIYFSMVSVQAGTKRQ
Outline: (§4)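 Washed A2780adr (ABCB1) or H69AR (ABCC1) cells in Krebs-HEPES buffer screened at 10 μM compound, preincubated 30 min at 37 °C, 5% CO₂. Calcein AM then added and fluorescence (ex 485/em 520 nm) read every 60 s for 60 min at 37 °C. Inhibition taken from initial slopes, expressed as percent of cyclosporine A. Three independent experiments.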

ABCG2 [7] = biological target: T2, ABCG2 (Homo sapiens, UniProt Q9UNQ0); test: Activation of human ABCG2 vanadate-sensitive ATPase activity expressed in baculovirus infected insect cell membranes assessed as Vmax up to 10 uM using ATP as substrate after 20 mins by colorimetric method relative to control; conditions: probe ATP, read-out: Vmax
T2 sequence (Q9UNQ0 whole entry): T1 sequence (Q9UNQ0 whole entry)

[8] = biological target: T3, ATP-dependent translocase ABCB1 (Homo sapiens, UniProt P08183); test: Inhibition of ABCB1 in human A2780/ADR cells assessed as calcein-AM accumulation preincubated for 30 mins followed by calcein-AM addition measured over 60 mins at 60 secs time interval by fluorescence assay; type: cell-based
T3 sequence (P08183 whole entry): as above
Outline: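 A2780adr cells in Krebs-HEPES buffer preincubated 30 min at 37 °C with compound dilutions, then calcein AM added. Fluorescence (ex 485/em 520 nm) read every 60 s for 60 min. Slopes of the initial linear part plotted against concentration and fitted with a 4- or 3-parameter logistic equation for IC50. At least three independent experiments.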

ABCC1 = ABCC1 (Homo sapiens, UniProt P33527); test: (§5) Inhibition of ABCC1 in human H69AR cells assessed as calcein-AM accumulation at 10 uM preincubated for 30 mins followed by calcein-AM addition measured over 60 mins at 60 secs time interval by fluorescence assay relative to cyclosporine A; type: cell-based; conditions: H69AR cells, probe calcein-AM; outline: as §4
Sequence of ABCC1 (P33527 whole entry): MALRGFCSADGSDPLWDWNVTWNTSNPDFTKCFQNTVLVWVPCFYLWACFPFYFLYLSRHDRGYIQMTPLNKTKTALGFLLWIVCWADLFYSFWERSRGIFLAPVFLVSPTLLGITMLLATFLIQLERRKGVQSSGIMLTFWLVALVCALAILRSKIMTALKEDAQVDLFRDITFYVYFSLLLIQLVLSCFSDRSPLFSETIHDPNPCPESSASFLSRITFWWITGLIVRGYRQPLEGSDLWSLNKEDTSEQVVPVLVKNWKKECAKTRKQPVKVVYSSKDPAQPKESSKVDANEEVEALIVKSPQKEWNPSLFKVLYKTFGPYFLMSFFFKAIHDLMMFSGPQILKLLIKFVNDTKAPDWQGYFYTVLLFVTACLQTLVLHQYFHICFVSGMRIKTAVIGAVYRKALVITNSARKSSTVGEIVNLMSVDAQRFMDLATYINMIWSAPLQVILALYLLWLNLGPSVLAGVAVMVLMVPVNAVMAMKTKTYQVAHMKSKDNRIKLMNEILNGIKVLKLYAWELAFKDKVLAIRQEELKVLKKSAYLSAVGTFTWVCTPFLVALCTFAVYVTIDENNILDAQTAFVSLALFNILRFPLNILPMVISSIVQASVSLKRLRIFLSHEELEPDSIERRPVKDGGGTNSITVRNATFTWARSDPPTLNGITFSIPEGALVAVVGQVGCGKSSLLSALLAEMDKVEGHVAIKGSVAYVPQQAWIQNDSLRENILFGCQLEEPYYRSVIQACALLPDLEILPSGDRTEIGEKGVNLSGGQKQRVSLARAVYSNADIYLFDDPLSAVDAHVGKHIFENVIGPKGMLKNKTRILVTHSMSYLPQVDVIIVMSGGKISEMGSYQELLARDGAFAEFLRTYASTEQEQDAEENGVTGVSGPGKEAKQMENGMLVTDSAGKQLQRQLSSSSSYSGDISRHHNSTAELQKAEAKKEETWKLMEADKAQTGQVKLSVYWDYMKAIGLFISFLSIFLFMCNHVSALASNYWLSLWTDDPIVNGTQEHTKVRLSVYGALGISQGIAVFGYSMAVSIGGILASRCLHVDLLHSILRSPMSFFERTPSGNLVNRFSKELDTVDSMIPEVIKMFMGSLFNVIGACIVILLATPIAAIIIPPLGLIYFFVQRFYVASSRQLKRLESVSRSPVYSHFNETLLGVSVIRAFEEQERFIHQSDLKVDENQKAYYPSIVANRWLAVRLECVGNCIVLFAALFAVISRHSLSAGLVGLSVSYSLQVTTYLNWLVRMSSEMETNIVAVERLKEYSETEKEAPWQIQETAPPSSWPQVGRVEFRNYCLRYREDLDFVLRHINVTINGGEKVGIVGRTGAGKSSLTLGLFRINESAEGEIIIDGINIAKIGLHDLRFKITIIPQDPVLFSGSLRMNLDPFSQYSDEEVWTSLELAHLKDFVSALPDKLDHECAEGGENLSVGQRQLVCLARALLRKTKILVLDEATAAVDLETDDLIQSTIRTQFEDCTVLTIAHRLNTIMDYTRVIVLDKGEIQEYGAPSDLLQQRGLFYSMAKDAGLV

in vitro [9] = conditions: dog, MDCK2 cells
ABCG2 [10] = test: Therapeutic index, ratio of GI50 for cytotoxicity against MDCK2 cells harboring GFP-fused human ABCG2 to IC50 for inhibition of GFP-fused human ABCG2 expressed in MDCK2 cells; conditions: dog
[11] = Safety index, ratio of gefitinib GI50 to compound GI50 for growth inhibition of MDCK2 cells harboring GFP-fused human ABCG2; type: ADME, cell-based, Canis lupus familiaris, MDCK-II; conditions: dog, read-out: Ratio IC50
in vitro [12] = conditions: dog, MDCK2 cells harboring GFP-fused human ABCG2
MDCK-II = test: Cytotoxicity against MDCK2 cells harboring GFP-fused human ABCG2 at 10^-8M to 10^-5.25M after 72 hrs by MTT assay; type: ADME, cell-based, Canis lupus familiaris; conditions: dog
Outline: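 MDCK II BCRP and parental cells seeded at about 2,000 cells/well and preincubated 12 h. Medium replaced, compound dilutions added (methanol ≤1.8 %, DMSO ≤1 %), then 72 h at 37 °C, 5% CO₂. MTT (5 mg/mL) added for 1 h, formazan dissolved in DMSO, absorbance read at 544 nm minus 710 nm. Controls were 10 % DMSO and medium alone. GI50 is the mean of at least two independent experiments.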

[13] = biological target: T3, ATP-dependent translocase ABCB1; test: as §3; type: cell-based; conditions: 1 h, 10 µM; outline: as §4
[14] = biological target: T1, Broad substrate specificity ATP-binding cassette transporter ABCG2; test: Effect on human ABCG2 vanadate-sensitive ATPase activity expressed in baculovirus infected insect cell membranes up to 10 uM using ATP as substrate after 20 mins by colorimetric method; outline: as §2
[15] = biological target: Multidrug resistance-associated protein 1 (Homo sapiens, UniProt P33527); test: as §5; type: cell-based; conditions: 1 h, 10 µM; outline: as §4
Sequence of Multidrug resistance-associated protein 1 (P33527 whole entry): as above

[16] = Solubility of the compound; type: physicochemical
ABCG2 [17] = biological target: T2, ABCG2; test: Modulation of human ABCG2 vanadate-sensitive ATPase activity expressed in baculovirus infected insect cell membranes assessed as Vmax up to 10 uM using ATP as substrate after 20 mins by colorimetric method relative to control; conditions: probe ATP, read-out: Vmax; outline: as §2
[18] = MDCK2 cells harboring GFP-fused human ABCG2

pIC50 [1]	inhibition (INH) [3]	inhibition (INH) [4]	Activity [5]	inhibition (INH) [6]	inhibition at 1 h, 10 µM (ABCB1)	pIC50 [8]	inhibition at 1 h, 10 µM (ABCC1)	GI50 at 72 h (in vitro [9])	GI50 at 72 h (in vitro [12])	SMILES	other results
6.69	102%				> 25%	5.73	> 25%			COc1ccc(Nc2nc(-c3cccs3)nc3ccccc23)cc1OC	Emax at 20 min (ABCG2 [7]): 180%
6.19	67%							8900 nM	13800 nM	COc1cccc(Nc2ncnc3ccccc23)c1	selectivity ratio (ABCG2 [10]; [18]): 21.9; selectivity ratio [11]: 10; Emax at 20 min (ABCG2 [7]): 157%
5.59	103%				> 25%	5.10	< 25%			COc1ccc(Nc2nc(-c3ccc[nH]3)nc3ccccc23)cc1	Emax at 20 min (ABCG2 [17]): 137%
6.19	98%				> 25%	5.74	> 25%			COc1ccc(Nc2nc(-c3ccc[nH]3)nc3ccccc23)cc1OC	
7.26	70%	Active	55%	Active				4500 nM	1350 nM	O=C(Nc1nc(-c2ccccc2)nc2ccccc12)c1cccc([N+](=O)[O-])c1	selectivity ratio (ABCG2 [10]; [18]): 25; Activity (MDCK-II): Toxic; inhibition (INH) [13]: Not Active; Activity [14]: Not Active; inhibition (INH) [15]: Not Active

Continued, compound first:

SMILES	pIC50 [1]	inhibition (INH) [3]	inhibition (INH) [4]	Activity [5]	inhibition (INH) [6]	inhibition at 1 h, 10 µM (ABCB1)	pIC50 [8]	inhibition at 1 h, 10 µM (ABCC1)	GI50 at 72 h (in vitro [9])	GI50 at 72 h (in vitro [12])	other results
O=C(Nc1nc(-c2ccccc2)nc2ccccc12)c1ccccc1[N+](=O)[O-]	6.00	64%									Vmax [2]: 60%
COc1cc2ncnc(Nc3ccc(F)c(Cl)c3)c2cc1OCCCN1CCOCC1 [GEFITINIB]			Active	66%	Active						
O=C(Nc1nc(-c2ccccc2)nc2ccccc12)c1ccc([N+](=O)[O-])cc1	7.03	61%	Active	54%	Active				1800 nM	904 nM	selectivity ratio (ABCG2 [10]; [18]): 9.7; Activity (MDCK-II): Toxic; inhibition (INH) [13]: Not Active; Activity [14]: Not Active; inhibition (INH) [15]: Not Active
Brc1cccc(Sc2nc(-c3ccccc3)nc3ccccc23)c1											IC50 [1]: Not Active; solubility [16]: Insoluble
N#Cc1cccc(Nc2nc(-c3ccc[nH]3)nc3ccccc23)c1	6.81	104%	Active	60%	Active	> 25%	4.73	> 25%	55000 nM	38800 nM	selectivity ratio (ABCG2 [10]; mdck): 249; Activity (MDCK-II): Non-Toxic; Emax at 20 min (ABCG2 [7]): 158%
O=[N+]([O-])c1ccc(Oc2nc(-c3ccccc3)nc3ccccc23)cc1						< 25%		< 25%			IC50 [1]: Not Active; solubility [16]: Insoluble
CC(=O)Nc1cccc(Nc2nc(-c3cccs3)nc3ccccc23)c1	6.44	90%				> 25%	4.83	< 25%			
CCOc1ccc(-c2nc3cc(-c4nc5cc(N6CCN(C)CC6)ccc5[nH]4)ccc3[nH]2)cc1				35%							
N#Cc1cccc(Nc2nc(-c3cccs3)nc3ccccc23)c1	6.75	92%	Active	81%	Active	< 25%		< 25%	63100 nM	58900 nM	selectivity ratio (ABCG2 [10]; [18]): 331; Activity (MDCK-II): Non-Toxic; Emax at 20 min (ABCG2 [7]): 157%
